The values below come from ChEMBL document CHEMBL4017487, “Design and Synthesis of γ- and δ-Lactam M1 Positive Allosteric Modulators (PAMs): Convulsion and Cholinergic Toxicity of an M1-Selective PAM with Weak Agonist Activity” (J Med Chem, 2017).

Data set [1] addresses T1, Muscarinic acetylcholine receptor M1 (Homo sapiens, UniProt P11229).
T1 sequence (P11229 whole entry): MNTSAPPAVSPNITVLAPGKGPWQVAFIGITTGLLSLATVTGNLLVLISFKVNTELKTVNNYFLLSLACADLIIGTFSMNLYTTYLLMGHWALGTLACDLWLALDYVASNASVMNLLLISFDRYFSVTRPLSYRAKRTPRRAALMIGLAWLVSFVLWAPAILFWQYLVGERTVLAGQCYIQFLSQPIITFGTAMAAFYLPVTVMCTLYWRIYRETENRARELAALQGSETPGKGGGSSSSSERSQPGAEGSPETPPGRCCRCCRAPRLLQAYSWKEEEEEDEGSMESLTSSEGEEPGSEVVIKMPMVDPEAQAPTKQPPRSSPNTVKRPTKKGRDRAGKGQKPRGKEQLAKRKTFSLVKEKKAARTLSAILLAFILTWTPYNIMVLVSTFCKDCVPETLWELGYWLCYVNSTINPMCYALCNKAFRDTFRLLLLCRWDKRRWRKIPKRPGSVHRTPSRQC
Put plainly: Positive allosteric modulation of human muscarinic acetylcholine receptor M1 expressed in CHO cells assessed as increase in acetylcholine-induced calcium mobilization preincubated for 10 mins followed by acetylcholine addition by Fluo-8-AM dye based FLIPR assay. The class given is ADME, cell-based. Summed up: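 M1 potentiation (PAM) format: calcium mobilization read on a FLIPR plate reader with an EC20 concentration of ACh present. EC50 is the geometric mean of at least three experiments.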

Data set [2] can be described thus: Intrinsic clearance in human liver microsomes. Conditions: read-out: CLH. Type of data set: ADME, microsome. In general terms: Liver microsomes are a subcellular fraction often used to study metabolism.
The next data set has as its system MDR1. Put plainly: Efflux ratio of permeability from basolateral to apical side over apical to basolateral side in MDCK1 cells expressing MDR1. The class given is ADME, cell-based, Canis lupus familiaris. Conditions: dog, MDCK-MDR1. Summed up:
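MDCKI-MDR1 cells (MDCK epithelial line transfected with MDR1/P-gp; from the NIH). Permeability measured as a rate in 10−6 cm/s in both directions; value is the BA/AB ratio.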

The next data set deals with Mus musculus. Put plainly: In vivo agonist activity at muscarinic acetylcholine receptor M1 in C57BL/6 mouse assessed as unbound brain concentration required to show 2 fold increase in IP1 accumulation in striatum at 1 to 10 mg/kg, sc measured after 2 hrs. Type of data set: organism-based. Summed up: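 Cb,u giving a 2-fold rise in striatal IP1 in C57BL/6 mice, estimated by interpolation of individual-mouse IP1 versus free brain exposure data.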

Data set [3] concerns Rattus norvegicus. Put plainly: Toxicity in rat assessed as unbound Cmax in brain required to show convulsions at 45 mg/kg, po administered as single dose. Conditions: in vivo. The class given is organism-based.
For data set [4], the target named is T1, Muscarinic acetylcholine receptor M1. Put plainly: Agonist activity at human muscarinic acetylcholine receptor M1 expressed in CHO cells assessed as increase in calcium mobilization at 13 uM incubated for 10 mins by Fluo-8-AM dye based FLIPR assay relative to control. Conditions: read-out: %max. Type of data set: cell-based.
A short description of data set [5]: Ratio of unbound Cmax in rat brain assessed as convulsions at 45 mg/kg, po administered as single dose to unbound brain concentration for agonist activity at muscarinic acetylcholine receptor M1 in C57BL/6 mouse assessed as required to show 2 fold increase in IP1 accumulation in striatum at 1 to 10 mg/kg, sc. Type of data set: organism-based.
The target in data set [6] is T1, Muscarinic acetylcholine receptor M1. Put plainly: Agonist activity at human muscarinic acetylcholine receptor M1 expressed in CHO cells assessed as increase in calcium mobilization incubated for 10 mins by Fluo-8-AM dye based FLIPR assay. The class given is cell-based. The procedure, abridged:
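M1 FLIPR calcium mobilization run in agonist mode (compound added without the EC20 ACh used in PAM mode). Top concentration 10 μM. EC50 values are geometric means of at least three experiments.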
Background: Calcium flux is commonly read through the fluorescence of an indicator in the cells.

Data set [7] can be described thus: Ratio of unbound AUC in rat brain to plasma at 45 mg/kg, po administered as single dose. Type of data set: ADME, organism-based. Summed up: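 Rats, 3 per sex, received a single oral 45 mg/kg dose as a nanosuspension in 1.25% w/v hydroxypropyl cellulose SL with 0.05% docusate sodium in purified water. The brain/plasma ratio is the AUC ratio of unbound drug in brain to unbound drug in plasma. It was used to estimate unbound brain levels from measured unbound plasma Cmax.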

Data set [8] deals with Rattus norvegicus. In words: Toxicity in rat assessed as unbound Cmax in plasma required to show convulsions at 45 mg/kg, po administered as single dose. The class given is organism-based. The following applies: in vivo.
For data set [9], the target named is T1, Muscarinic acetylcholine receptor M1. Put plainly: Displacement of [3H]PT-1284 human muscarinic acetylcholine receptor M1 expressed in CHO cell membranes after 90 mins scintillation counting method. In general terms: Loss of bound radioactivity is the signal in a displacement assay; it reports binding, not function.
In another data set the target is Cytochrome P450 3A4 (Homo sapiens, UniProt P08684). Put plainly: Time dependent inhibition of CYP3A4 (unknown origin) by high throughput assay relative to 2-((3R,4S)-3-Hydroxytetrahydro-2H-pyran-4-yl)-5-methyl-6-(4-(oxazol-4-yl)benzyl)isoindolin-1-one. The class given is ADME.
In data set [10] the test system is Canis familiaris. In words: Toxicity in dog assessed as unbound Cmax in brain required to show convulsions at 15 mg/kg, po administered as single dose using spray dried dispersion formulation. The class given is organism-based, Canis lupus familiaris. The following applies: in vivo.
Data set [11] in a line: Ratio of unbound Cmax in dog brain assessed as convulsions at 15 mg/kg, po administered as single dose to unbound brain concentration for agonist activity at muscarinic acetylcholine receptor M1 in C57BL/6 mouse assessed as required to show 2 fold increase in IP1 accumulation in striatum at 1 to 10 mg/kg, sc. Type of data set: organism-based.
Data set [12] has as its system Canis familiaris. In words: Toxicity in dog assessed as unbound Cmax in plasma required to show convulsions at 15 mg/kg, po administered as single dose using spray dried dispersion formulation. Type of data set: organism-based, Canis lupus familiaris. The following applies: in vivo.

Molecules are shown by their SMILES.

Cytochrome P450 3A4, sequence (P08684 whole entry): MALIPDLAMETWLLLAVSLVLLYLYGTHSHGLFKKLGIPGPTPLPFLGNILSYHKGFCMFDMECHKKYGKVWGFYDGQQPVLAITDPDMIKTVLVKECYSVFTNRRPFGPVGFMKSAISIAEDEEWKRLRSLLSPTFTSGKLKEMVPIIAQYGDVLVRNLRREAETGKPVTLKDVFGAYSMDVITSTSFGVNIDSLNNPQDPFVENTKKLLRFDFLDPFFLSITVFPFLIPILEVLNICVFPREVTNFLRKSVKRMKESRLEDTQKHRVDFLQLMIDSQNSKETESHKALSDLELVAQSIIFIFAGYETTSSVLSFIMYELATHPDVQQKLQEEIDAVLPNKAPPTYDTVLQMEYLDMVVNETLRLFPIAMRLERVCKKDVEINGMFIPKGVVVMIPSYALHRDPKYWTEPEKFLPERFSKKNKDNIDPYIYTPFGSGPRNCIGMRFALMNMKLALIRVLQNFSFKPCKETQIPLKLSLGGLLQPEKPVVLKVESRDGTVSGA

On to `Cc1cc2c(cc1Cc1ccc(-n3ccnc3)cc1)C(=O)N([C@H]1CCOC[C@@H]1O)C2`, for which the EC50 (in general, the midpoint of the concentration-response curve) in data set [1] was found to be 0.068 µM. Besides, the CLint scaled in [2] was < 8 mL/min/kg. Also, in the data set with MDR1, the efflux ratio (as a rule, a quotient of directional permeabilities that is used to spot active efflux) worked out at 53.
For `Cc1cc2c(cc1Cc1ccc(-n3cccn3)cc1)C(=O)N([C@H]1CCOC[C@@H]1O)C2`, the EC50 in [1] was determined as 0.036 µM. Further, in data set [2], the CLint scaled was < 8 mL/min/kg. Also, the efflux ratio with MDR1 was determined as 18.
Consider `Cc1cc2c(cc1Cc1ccc(-c3cscn3)cc1)C(=O)N([C@H]1CCOC[C@@H]1O)CC2`, for which, in data set [1], the 50% effective concentration (EC50) is 0.007 µM. The CLint scaled in [2] stood at 25 mL/min/kg. Also, the efflux ratio in the data set on MDR1 is 12.
Take `Cn1ccc(-c2ccc(Cn3cc(C(=O)N[C@H]4CCOC[C@@H]4O)c4ncccc43)cc2)n1`: in the data set with Mus musculus, the “Drug uptake(free)” value was 32 nM.
As for `Cc1ccc(Cc2cc3c(=O)n([C@H]4CCCC[C@@H]4O)cnc3c3ccccc23)cn1` [MK-7622], the fCmax was 130 nM in the data set with Rattus norvegicus [3] and 550 nM in the data set on Rattus norvegicus [8]. Further, the Emax at 13 µM in data set [4] was 62%. In addition, the EC50 in data set [1] is 0.063 µM; in data set [6], > 2 µM. Further, in data set [5], the selectivity ratio came to 33. In data set [7], the Kp uu was 0.24. Further, the “Drug uptake(free)” value with Mus musculus was determined as 4 nM. Besides, the Ki (as a rule, the equilibrium dissociation constant of an inhibitor or competing ligand from its target) in [9] is 0.008 µM.
As for `Cc1nc(-c2ccc(Cc3cc4c(cc3C)CCN([C@H]3CCOC[C@@H]3O)C4=O)cc2)co1`, the EC50 in data set [1] came out at 0.023 µM. In [2], the CLint scaled was determined as 21 mL/min/kg. Further, in the data set on MDR1, the efflux ratio was found to be 14.
Regarding `Cc1cc2c(cc1Cc1ccc(-c3cnn(C)c3)cc1)C(=O)N([C@H]1CCOC[C@@H]1O)C2`, in data set [1], the EC50 came to 0.027 µM. The CLint scaled in [2] is 15 mL/min/kg. In the data set with MDR1, the efflux ratio came out at 7.6.
For `Cc1cc2c(cc1Cc1ccc(-n3cccn3)cc1)C(=O)N([C@H]1CCOC[C@@H]1O)CC2` the same measures were 0.018 µM, 15 mL/min/kg and 11.
For `Cc1cn(-c2ccc(Cc3cc4c(cc3C)CN([C@H]3CCOC[C@@H]3O)C4=O)cc2)cn1`, the EC50 in data set [1] was 0.045 µM. Also, the CLint scaled in data set [2] amounted to 30 mL/min/kg. Also, in the data set with MDR1, the efflux ratio is 63.
The matching figures for `Cc1nc(-c2ccc(Cc3cc4c(cc3C)CN([C@H]3CCOC[C@@H]3O)C4=O)cc2)co1`: 0.05 µM, 13 mL/min/kg and 11.
Regarding `Cc1cc2c(cc1Cc1ccc(-c3cocn3)cc1)C(=O)N([C@H]1CCOC[C@@H]1O)CC2`, in [1], the EC50 worked out at 0.026 µM. Also, the CLint scaled in [2] stood at 13 mL/min/kg. In addition, the efflux ratio in the data set with MDR1 was determined as 2.7. Moreover, the “fold change (FC)” value at Cytochrome P450 3A4 is 6.
Turning to `Cc1cnc(C(=O)N[C@H]2CCOC[C@@H]2O)cc1Cc1ccc(-c2cscn2)cc1`, the fCmax stood at 290 nM in the data set on Canis familiaris [10] and 950 nM with Canis familiaris [12]. For the same molecule, in [4], the Emax at 13 µM turned out to be 34%. The selectivity ratio was > 29 in [5] and 20 in [11]. For the same molecule, the EC50 in data set [6] was > 4 µM. In the data set with Mus musculus, the “Drug uptake(free)” value came out at 14 nM. The molecule further displayed a Ki in [9] of 0.019 µM.
On to `Cc1cc2c(cc1Cc1ccc(-c3cscn3)cc1)C(=O)N([C@H]1CCOC[C@@H]1O)C2`, for which the EC50 in data set [1] turned out to be 0.024 µM. Moreover, the CLint scaled in data set [2] is 10 mL/min/kg. Besides, in the data set with MDR1, the efflux ratio was 11.
